According to ChEMBL document CHEMBL2086248, “Synthesis of some novel 1-(2-naphthyl)-2-(imidazol-1-yl)ethanone oxime ester derivatives and evaluation of their anticonvulsant activity” (Eur J Med Chem, 2012):
The source made the active and inactive calls.

What was measured:
Mus musculus [1] = assay: Anticonvulsant activity in mouse assessed as protection against subcutaneous pentylenetetrazole-induced seizures at 100 mg/kg, ip after 4 hrs; assay type: functional, organism-based; parameters: dose 100 mg/kg
How it was run: (§1)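 Swiss albino mice (20-24 g) were dosed ip with a suspension in 30% aqueous PEG 400 and challenged 0.5 h or 4 h later. Protection meant no threshold seizure (clonic spasms lasting at least 5 s). Scored as number protected/number tested, one mouse per dose and time.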

Mus musculus [2] = assay: Anticonvulsant activity in mouse assessed as protection against subcutaneous pentylenetetrazole-induced seizures at 30 mg/kg, ip after 4 hrs; assay type: functional, organism-based; parameters: dose 30 mg/kg; how it was run: as §1
Mus musculus [3] = assay: Anticonvulsant activity in mouse assessed as protection against subcutaneous pentylenetetrazole-induced seizures at 300 mg/kg, ip after 4 hrs; assay type: functional, organism-based; parameters: dose 300 mg/kg; how it was run: as §1
Mus musculus [4] = assay: Neurotoxicity in mouse assessed as motor impairment at 30 mg/kg, ip after 0.5 hrs by rotarod test; assay type: toxicity, organism-based; parameters: dose 30 mg/kg, route intraperitoneal; conditions: in vivo
How it was run: (§2)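 Swiss albino mice (20-24 g) were dosed ip with a suspension in 30% aqueous PEG 400 and tested 0.5 h or 4 h later. They were placed on a knurled wooden rod 1 inch in diameter, rotating at 6 rpm. Toxicity meant failure to stay on the rod for at least 1 min in each of three trials. Scored as number toxic/number tested (4 mice at 0.5 h, 2 at 4 h).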

Mus musculus [5] = assay: Anticonvulsant activity in mouse assessed as protection against maximal electroshock-induced seizures at 300 mg/kg, ip after 4 hrs; assay type: functional, organism-based; parameters: dose 300 mg/kg
How it was run: (§3)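 Swiss albino mice (20-24 g) received an ip suspension in 30% aqueous PEG 400 and were tested 0.5 h and 4 h after dosing. Shock was delivered through corneal electrodes from a constant current unit, with 0.9% saline dropped into the eyes first. Protection meant abolition of the hind limb tonic extension. Scored as number protected/number tested, one mouse per dose and time.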

Mus musculus [6] = assay: Neurotoxicity in mouse assessed as motor impairment at 300 mg/kg, ip after 0.5 hrs by rotarod test; assay type: toxicity, organism-based; parameters: dose 300 mg/kg, route intraperitoneal; conditions: in vivo; how it was run: as §2
Mus musculus [7] = assay: Neurotoxicity in mouse assessed as motor impairment at 100 mg/kg, ip after 4 hrs by rotarod test; assay type: toxicity, organism-based; parameters: dose 100 mg/kg, route intraperitoneal; conditions: in vivo; how it was run: as §2
Mus musculus [8] = assay: Anticonvulsant activity in mouse assessed as protection against maximal electroshock-induced seizures at 300 mg/kg, ip after 0.5 hrs; assay type: functional, organism-based; parameters: dose 300 mg/kg; how it was run: as §3
Mus musculus [9] = assay: Anticonvulsant activity in mouse assessed as protection against subcutaneous pentylenetetrazole-induced seizures at 300 mg/kg, ip after 0.5 hrs; assay type: functional, organism-based; parameters: dose 300 mg/kg; how it was run: as §1
Mus musculus [10] = assay: Neurotoxicity in mouse assessed as motor impairment at 30 mg/kg, ip after 4 hrs by rotarod test; assay type: toxicity, organism-based; parameters: dose 30 mg/kg, route intraperitoneal; conditions: in vivo; how it was run: as §2
Mus musculus [11] = assay: Anticonvulsant activity in mouse assessed as protection against maximal electroshock-induced seizures at 30 mg/kg, ip after 0.5 hrs; assay type: functional, organism-based; parameters: dose 30 mg/kg; how it was run: as §3
Mus musculus [12] = assay: Anticonvulsant activity in mouse assessed as protection against subcutaneous pentylenetetrazole-induced seizures at 100 mg/kg, ip after 0.5 hrs; assay type: functional, organism-based; parameters: dose 100 mg/kg; how it was run: as §1
Mus musculus [13] = assay: Anticonvulsant activity in mouse assessed as protection against subcutaneous pentylenetetrazole-induced seizures at 30 mg/kg, ip after 0.5 hrs; assay type: functional, organism-based; parameters: dose 30 mg/kg; how it was run: as §1
Mus musculus [14] = assay: Neurotoxicity in mouse assessed as motor impairment at 100 mg/kg, ip after 0.5 hrs by rotarod test; assay type: toxicity, organism-based; parameters: dose 100 mg/kg, route intraperitoneal; conditions: in vivo; how it was run: as §2
Mus musculus [15] = assay: Neurotoxicity in mouse assessed as motor impairment at 300 mg/kg, ip after 4 hrs by rotarod test; assay type: toxicity, organism-based; parameters: dose 300 mg/kg, route intraperitoneal; conditions: in vivo; how it was run: as §2
Mus musculus [16] = assay: Anticonvulsant activity in mouse assessed as protection against maximal electroshock-induced seizures at 100 mg/kg, ip after 0.5 hrs; assay type: functional, organism-based; parameters: dose 100 mg/kg; how it was run: as §3
Mus musculus [17] = assay: Anticonvulsant activity in mouse assessed as protection against maximal electroshock-induced seizures at 100 mg/kg, ip after 4 hrs; assay type: functional, organism-based; parameters: dose 100 mg/kg; how it was run: as §3
Mus musculus [18] = assay: Anticonvulsant activity in mouse assessed as protection against maximal electroshock-induced seizures at 30 mg/kg, ip after 4 hrs; assay type: functional, organism-based; parameters: dose 30 mg/kg; how it was run: as §3

SMILES | Activity (Mus musculus [1]) | Activity (Mus musculus [2]) | Activity (Mus musculus [3]) | Activity (Mus musculus [4]) | Activity (Mus musculus [5]) | Activity (Mus musculus [6]) | Activity (Mus musculus [7]) | Activity (Mus musculus [8]) | Activity (Mus musculus [9]) | Activity (Mus musculus [10]) | Activity (Mus musculus [11]) | Activity (Mus musculus [12]) | Activity (Mus musculus [13]) | Activity (Mus musculus [14]) | Activity (Mus musculus [15]) | Activity (Mus musculus [16]) | Activity (Mus musculus [17]) | Activity (Mus musculus [18])
O=C(O/N=C(\Cn1ccnc1)c1ccc2ccccc2c1)c1ccc(Cl)cc1 | Active | Active | Active | Non-toxic | inactive | Non-toxic | Non-toxic | inactive | inactive | Non-toxic | inactive | inactive | inactive | Non-toxic | Non-toxic | inactive | inactive | inactive
O=C(O/N=C(\Cn1ccnc1)c1ccc2ccccc2c1)c1cccc(Br)c1 | inactive | inactive | inactive | Non-toxic | inactive | Non-toxic | Non-toxic | Active | inactive | Non-toxic | inactive | inactive | inactive | Non-toxic | Non-toxic | Active | inactive | inactive
NC(=O)N1c2ccccc2C=Cc2ccccc21 [CARBAMAZEPINE] | Active | inactive | Active | Non-toxic | Active | Toxic | Non-toxic | Active | Active | Non-toxic | Active | inactive | inactive | Non-toxic | Non-toxic | Active | Active | inactive
CCCC(CCC)C(=O)[O-].[Na+] [VALPROATE SODIUM] | inactive | inactive | inactive | Non-toxic | inactive | Non-toxic | Non-toxic | Active | Active | Non-toxic | inactive | inactive | inactive | Non-toxic | Non-toxic | inactive | inactive | inactive
CCCC(=O)O/N=C(\Cn1ccnc1)c1ccc2ccccc2c1.Cl | inactive | inactive | Active | Non-toxic | Active | Toxic | Non-toxic | Active | inactive | Non-toxic | Active | inactive | inactive | Non-toxic | Non-toxic | Active | inactive | inactive
CCCC(CCC)C(=O)ON=C(Cn1ccnc1)c1ccc2ccccc2c1.Cl (mixture of isomers) | inactive | inactive | Active | Non-toxic | Active | Non-toxic | Non-toxic | Active | Active | Non-toxic | Active | inactive | inactive | Non-toxic | Non-toxic | Active | inactive | inactive
Cc1ccc(C(=O)O/N=C(\Cn2ccnc2)c2ccc3ccccc3c2)cc1 | inactive | inactive | Active | Non-toxic | inactive | Non-toxic | Non-toxic | Active | Active | Non-toxic | inactive | Active | inactive | Non-toxic | Non-toxic | Active | inactive | inactive
Cl.O=C(O/N=C(\Cn1ccnc1)c1ccc2ccccc2c1)c1ccc(-c2ccccc2)cc1 | inactive | inactive | inactive | Non-toxic | Active | Non-toxic | Non-toxic | inactive | inactive | Non-toxic | inactive | inactive | inactive | Non-toxic | Non-toxic | inactive | inactive | inactive
Cc1cccc(C(=O)O/N=C(\Cn2ccnc2)c2ccc3ccccc3c2)c1 | inactive | inactive | Active | Non-toxic | inactive | Non-toxic | Non-toxic | inactive | Active | Non-toxic | inactive | inactive | inactive | Non-toxic | Non-toxic | inactive | inactive | inactive
COc1ccc(C(=O)O/N=C(\Cn2ccnc2)c2ccc3ccccc3c2)cc1 | inactive | inactive | inactive | Non-toxic | inactive | Non-toxic | Non-toxic | inactive | Active | Non-toxic | inactive | inactive | inactive | Non-toxic | Non-toxic | inactive | inactive | inactive
CCCCC(=O)O/N=C(\Cn1ccnc1)c1ccc2ccccc2c1.Cl | inactive | inactive | inactive | Non-toxic | inactive | Non-toxic | Non-toxic | Active | inactive | Non-toxic | Active | inactive | inactive | Non-toxic | Non-toxic | Active | inactive | inactive
CC(C)CC(=O)O/N=C(\Cn1ccnc1)c1ccc2ccccc2c1.Cl | inactive | inactive | inactive | Non-toxic | Active | Non-toxic | Non-toxic | Active | inactive | Non-toxic | inactive | inactive | inactive | Non-toxic | Non-toxic | Active | Active | inactive
